Measurements taken from paper PMC7607594 (BMJ Open Diabetes Research & Care, 2020).

Legend:
GLP-1r = target: T1, GLP-1r (Sus scrofa, UniProt A0ACM8QMX0); assay: GLP-1r PET imaging with compartmental kinetic analysis; format: in vivo, Yucatan mini-pigs; details: 2-tissue compartment model, mean±SEM
T1 sequence (A0ACM8QMX0 24-463): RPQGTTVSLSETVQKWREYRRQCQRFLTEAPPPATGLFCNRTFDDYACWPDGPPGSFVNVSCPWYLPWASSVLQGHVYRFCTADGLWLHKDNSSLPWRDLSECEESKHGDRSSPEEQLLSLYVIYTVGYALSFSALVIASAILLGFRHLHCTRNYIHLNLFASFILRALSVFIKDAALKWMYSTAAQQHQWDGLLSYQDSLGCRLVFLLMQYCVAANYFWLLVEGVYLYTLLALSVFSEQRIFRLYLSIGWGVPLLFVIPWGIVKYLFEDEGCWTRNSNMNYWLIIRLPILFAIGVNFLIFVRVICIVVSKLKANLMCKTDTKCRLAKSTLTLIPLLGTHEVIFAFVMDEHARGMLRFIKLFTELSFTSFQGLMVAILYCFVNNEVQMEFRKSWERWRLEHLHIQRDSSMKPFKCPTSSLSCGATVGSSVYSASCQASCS
Summary of the method: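 Adult Yucatan mini-pigs, lean or obese, anesthetized; a 68Ga-labeled GLP-1r agonist radiotracer at 0.2 MBq/kg was given IV over 30 s. A dynamic abdominal PET-CT scan ran for 60 min in 30 frames, either fasted or at euglycemic–hyperinsulinemic clamp plateau (insulin 120 mU kg−1 h−1, 20% glucose). Arterial input came from an external arteriovenous loop gamma detector. Vs came from a 2-tissue compartment fit. Mean±SEM, unpaired t-test.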

[1] = ^68Ga-DOTA PET imaging of visceral blood flow; format: in vivo, Yucatan mini-pigs; details: for K1 (unidirectional transfer rate from blood to tissue): 1-tissue compartment model, mean±SEM
Summary of the method: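 Visceral perfusion was measured in anesthetized lean and obese Yucatan mini-pigs during the same session, after GLP-1r imaging. 68Ga-DOTA at 1.2 MBq/kg was given IV over 10 s, followed by a dynamic PET of 10 min in 46 frames. Arterial input came from an arteriovenous loop. Images were partial-volume corrected. K1 came from a one-tissue compartment fit. Mean±SEM, unpaired t-test.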

GLP-1r binding potential (Vs, distribution volume of specific binding) (GLP-1r; duodenum, lean, fasted) | GLP-1r binding potential (Vs, distribution volume of specific binding) (GLP-1r; duodenum, lean, insulin (clamp plateau)) | GLP-1r binding potential (Vs, distribution volume of specific binding) (GLP-1r; duodenum, obese, fasted) | GLP-1r binding potential (Vs, distribution volume of specific binding) (GLP-1r; duodenum, obese, insulin (clamp plateau)) | GLP-1r binding potential (Vs, distribution volume of specific binding) (GLP-1r; pancreas, obese, fasted) | GLP-1r binding potential (Vs, distribution volume of specific binding) (GLP-1r; subcutaneous fat, lean, fasted) | GLP-1r binding potential (Vs, distribution volume of specific binding) (GLP-1r; subcutaneous fat, obese, fasted) | GLP-1r binding potential (Vs, distribution volume of specific binding) (GLP-1r; visceral fat, lean, fasted) | GLP-1r binding potential (Vs, distribution volume of specific binding) (GLP-1r; visceral fat, obese, fasted) | K1 (unidirectional transfer rate from blood to tissue) ([1]; duodenum, lean) | K1 (unidirectional transfer rate from blood to tissue) ([1]; pancreas, obese) | reduction of K1 for the flow-coded images ([1]; pancreatic level, obese versus lean animals) | K1 (unidirectional transfer rate from blood to tissue) ([1]; subcutaneous fat, lean) | K1 (unidirectional transfer rate from blood to tissue) ([1]; subcutaneous fat, obese) | K1 (unidirectional transfer rate from blood to tissue) ([1]; visceral fat, lean) | K1 (unidirectional transfer rate from blood to tissue) ([1]; visceral fat, obese) | Substance
3.02±0.20 mL/ccm | 2.62±0.17 mL/ccm | 2.87±0.29 mL/ccm | 2.88±0.25 mL/ccm | 1.49±0.47 mL/ccm | 0.13±0.02 mL/ccm | 0.06±0.02 mL/ccm | 0.44±0.13 mL/ccm | 0.13±0.02 mL/ccm |  |  |  |  |  |  |  | [^68Ga]Ga-DO3A-VS-Cys40-exendin-4
 |  |  |  |  |  |  |  |  | 0.14±0.02 mL ccm^−1 min^−1 | 0.14±0.05 mL ccm^−1 min^−1 | about 90% | 0.08±0.03 mL ccm^−1 min^−1 | 0.01±0.01 mL ccm^−1 min^−1 | 0.02±0.01 mL ccm^−1 min^−1 | 0.03±0.01 mL ccm^−1 min^−1 | ^68Ga-DOTA
